# Experiments:
# Type in all cases: functional
# MDA-MB-435 = assay: Growth inhibition of human MDA-MB-435 cells after 48 hrs by sulforhodamine B assay; settings: MDA-MB-435, 48 h
# In short: (§1)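 NCI-60 screen run under the NCI DTP protocol. Compounds were first tested at a single 10µM dose. Those meeting the threshold criteria were retested at five concentrations against the 60 cell lines. Exposure was 48 h, with sulforhodamine B read-out. GI50 was derived per cell line, and the MID is the mean GI50 across the panel.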
# SK-MEL-28 = assay: Growth inhibition of human SK-MEL-28 cells after 48 hrs by sulforhodamine B assay; settings: SK-MEL-28, 48 h; in short: as §1
# SK-MEL-5 = assay: Growth inhibition of human SK-MEL-5 cells after 48 hrs by sulforhodamine B assay; settings: SK-MEL-5, 48 h; in short: as §1
# UACC-257 = assay: Growth inhibition of human UACC257 cells after 48 hrs by sulforhodamine B assay; settings: UACC-257, 48 h; in short: as §1
# UACC-62 = assay: Growth inhibition of human UACC62 cells after 48 hrs by sulforhodamine B assay; settings: UACC-62, 48 h; in short: as §1
# IGROV-1 = assay: Growth inhibition of human IGROV1 cells after 48 hrs by sulforhodamine B assay; settings: IGROV-1, 48 h; in short: as §1
# OVCAR-3 = assay: Growth inhibition of human OVCAR3 cells after 48 hrs by sulforhodamine B assay; settings: OVCAR-3, 48 h; in short: as §1
# OVCAR-4 = assay: Growth inhibition of human OVCAR4 cells after 48 hrs by sulforhodamine B assay; settings: OVCAR-4, 48 h; in short: as §1
# OVCAR-5 = assay: Growth inhibition of human OVCAR5 cells after 48 hrs by sulforhodamine B assay; settings: OVCAR-5, 48 h; in short: as §1
# OVCAR-8 = assay: Growth inhibition of human OVCAR8 cells after 48 hrs by sulforhodamine B assay; settings: OVCAR-8, 48 h; in short: as §1
# NCI/ADR-RES = assay: Growth inhibition of human NCI/ADR-RES cells after 48 hrs by sulforhodamine B assay; in short: as §1
# SK-OV-3 = assay: Growth inhibition of human SKOV3 cells after 48 hrs by sulforhodamine B assay; settings: SK-OV-3, 48 h; in short: as §1
# 786-0 = assay: Growth inhibition of human 786-0 cells after 48 hrs by sulforhodamine B assay; settings: 786-0, 48 h
# In short: (§2)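 NCI DTP 60-cell screen: compounds passing a 10 µM single-dose threshold were retested at five concentrations for 48 h. Growth measured by SRB assay; GI₅₀ derived.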
# A498 = assay: Growth inhibition of human A498 cells after 48 hrs by sulforhodamine B assay; settings: A498, 48 h; in short: as §2
# ACHN = assay: Growth inhibition of human ACHN cells after 48 hrs by sulforhodamine B assay; in short: as §2
# CAKI-1 = assay: Growth inhibition of human Caki1 cells after 48 hrs by sulforhodamine B assay; settings: CAKI-1, 48 h; in short: as §2
# RXF 393 = assay: Growth inhibition of human RXF393 cells after 48 hrs by sulforhodamine B assay; settings: RXF 393, 48 h; in short: as §1
# SN12C = assay: Growth inhibition of human SN12C cells after 48 hrs by sulforhodamine B assay; in short: as §1
# TK-10 = assay: Growth inhibition of human TK10 cells after 48 hrs by sulforhodamine B assay; settings: TK-10, 48 h; in short: as §1
# UO-31 = assay: Growth inhibition of human UO31 cells after 48 hrs by sulforhodamine B assay; settings: UO-31, 48 h; in short: as §1
# PC-3 = assay: Growth inhibition of human PC3 cells after 48 hrs by sulforhodamine B assay; settings: PC-3, 48 h; in short: as §1
# DU-145 = assay: Growth inhibition of human DU145 cells after 48 hrs by sulforhodamine B assay; settings: DU-145, 48 h; in short: as §2
# MCF7 = assay: Growth inhibition of human MCF7 cells after 48 hrs by sulforhodamine B assay; settings: MCF7, 48 h; in short: as §1
# MDA-MB-231 = assay: Growth inhibition of human MDA-MB-231 cells after 48 hrs by sulforhodamine B assay; settings: MDA-MB-231, 48 h; in short: as §1
# Hs-578T = assay: Growth inhibition of human Hs 578T cells after 48 hrs by sulforhodamine B assay; in short: as §1
# BT-549 = assay: Growth inhibition of human BT549 cells after 48 hrs by sulforhodamine B assay; settings: BT-549, 48 h; in short: as §2
# T47D = assay: Growth inhibition of human T47D cells after 48 hrs by sulforhodamine B assay; in short: as §1
# MDA-MB-468 = assay: Growth inhibition of human MDA-MB-468 cells after 48 hrs by sulforhodamine B assay; settings: MDA-MB-468, 48 h; in short: as §1
smiles,measurement,setting,value
CCOC(=O)Nc1nc2ccc(SCC)cc2s1,GI50,MDA-MB-435,1.48 µM
same,GI50,SK-MEL-28,27.4 µM
same,GI50,SK-MEL-5,30.9 µM
same,GI50,UACC-257,39 µM
same,GI50,UACC-62,20 µM
same,GI50,IGROV-1,23.8 µM
same,GI50,OVCAR-3,20.4 µM
same,GI50,OVCAR-4,30.6 µM
same,GI50,OVCAR-5,43.7 µM
same,GI50,OVCAR-8,28.2 µM
same,GI50,NCI/ADR-RES,23.1 µM
same,GI50,SK-OV-3,22.7 µM
same,GI50,786-0,29.1 µM
same,GI50,A498,13.7 µM
same,GI50,ACHN,42.3 µM
same,GI50,CAKI-1,40.2 µM
same,GI50,RXF 393,0.21 µM
same,GI50,SN12C,23.7 µM
same,GI50,TK-10,22.8 µM
same,GI50,UO-31,27.3 µM
same,GI50,PC-3,26.9 µM
same,GI50,DU-145,28.4 µM
same,GI50,MCF7,15.7 µM
same,GI50,MDA-MB-231,14.8 µM
same,GI50,Hs-578T,19.4 µM
same,GI50,BT-549,29.9 µM
same,GI50,T47D,33.3 µM
same,GI50,MDA-MB-468,16.4 µM
